These results are taken from ChEMBL document CHEMBL4024713, “Novel aryl piperazines for alleviation of 'andropause' associated prostatic disorders and depression” (Eur J Med Chem, 2017).

The subject of one series is LNCaP. Nature of the series: Cytotoxicity against human LNCAP cells after 24 hrs by MTT assay. It is filed as functional, cell-based. (Tetrazolium assays rely on reduction of a dye to a coloured formazan, in cell work by metabolically active cells.)
Series [1] concerns the target T1, Androgen receptor (Homo sapiens) (UniProt P10275).
T1 sequence (whole entry): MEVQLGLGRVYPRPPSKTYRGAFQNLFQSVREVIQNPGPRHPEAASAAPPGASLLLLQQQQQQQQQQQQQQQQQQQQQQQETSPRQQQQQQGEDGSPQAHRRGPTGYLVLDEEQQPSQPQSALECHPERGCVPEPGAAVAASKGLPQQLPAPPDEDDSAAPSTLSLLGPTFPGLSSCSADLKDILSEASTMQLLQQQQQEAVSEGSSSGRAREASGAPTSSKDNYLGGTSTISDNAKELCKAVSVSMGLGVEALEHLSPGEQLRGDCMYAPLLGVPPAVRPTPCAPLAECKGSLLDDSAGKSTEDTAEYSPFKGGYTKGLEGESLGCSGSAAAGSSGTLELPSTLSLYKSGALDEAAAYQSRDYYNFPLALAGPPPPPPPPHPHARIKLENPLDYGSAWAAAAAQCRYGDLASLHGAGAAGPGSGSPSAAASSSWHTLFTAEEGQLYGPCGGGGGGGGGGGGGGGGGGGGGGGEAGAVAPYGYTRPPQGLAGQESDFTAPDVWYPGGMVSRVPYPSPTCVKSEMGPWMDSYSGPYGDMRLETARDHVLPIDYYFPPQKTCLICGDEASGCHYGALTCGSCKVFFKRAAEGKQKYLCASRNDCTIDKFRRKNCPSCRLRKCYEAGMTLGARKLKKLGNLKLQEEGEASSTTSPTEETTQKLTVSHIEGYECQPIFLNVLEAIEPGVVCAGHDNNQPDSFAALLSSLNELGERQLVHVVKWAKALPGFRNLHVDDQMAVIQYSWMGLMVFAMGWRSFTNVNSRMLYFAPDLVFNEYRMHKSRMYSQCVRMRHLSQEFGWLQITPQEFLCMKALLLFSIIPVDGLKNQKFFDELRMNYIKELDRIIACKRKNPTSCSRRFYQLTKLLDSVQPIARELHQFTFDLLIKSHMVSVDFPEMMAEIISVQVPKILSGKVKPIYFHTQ
Nature of the series: Antagonist activity at AR (unknown origin) expressed in African green monkey COS7 cells at 7.5 uM after 24 hrs by dual luciferase reporter gene assay. It is filed as cell-based. Put shortly:
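Cos7 cells (AR-negative) transiently transfected for 8 h with pARE-E1B-LUC reporter plus pCR3.1.AR expression vector. Then in complete medium, treated with compound at 7.5 μM for 24 h; bicalutamide 3 μM as positive control. Luciferase normalized to pRL-SV40 internal control, expressed as RLU relative to control = 100%.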
In general terms: Reporter assays use an easily measured gene product as a stand-in for the process of interest.

For a further series, the system named is PC-3. Nature of the series: Cytotoxicity against human PC3 cells after 24 hrs by MTT assay. It is filed as functional, cell-based. The note with it: PC-3, 24 h.
In another series the test system is Rattus norvegicus. In words: Anti-androgenic activity in citral-induced prostatic hyperplasia Sprague-Dawley rat model assessed increase in distinction between stromal and acinar compartments at 10 mg/kg, po administered once daily coadministered with citral for 21 days measured 24 hrs last post dose by hematoxyline and eosin stainig based light microscopic analysis. It is filed as functional, organism-based. The procedure, abridged:
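Adult male Sprague-Dawley rats (250-280 g, n = 5), citral 100 mg/kg orally once daily for 28 days. From day 8, compound or flutamide at 10 mg/kg orally once daily for the remaining 21 days. Prostate weight is expressed relative to the citral group (100%). Prostates fixed in 10% formalin; 5 μ sections stained with H&E, examined by light microscopy.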

For series [2], the system named is Mus musculus. Nature of the series: Anti-depressant like activity in Swiss albino mouse assessed as reduction in immobility time at 20 mg/kg, po administered 60 mins prior to test measured for 5 mins by forced swim test relative to control. It is filed as functional. Further details: scale not given: the % may be the effect or the level left. The procedure, abridged: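 Male Swiss albino mice (20-25 g); compound 20 mg/kg, imipramine 60 mg/kg or fluoxetine 20 mg/kg given orally in 1% gum acacia (10 mL/kg). After 60 min: 15 min pre-swim in a water cylinder (10 cm depth, 25 ± 1 °C), then retest at 24 h. Immobility recorded for 5 min after 1 min acclimatization; N = 7-9, mean ± SEM, unpaired t-test.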

The subject of series [3] is Mus musculus. In words: Anti-depressant like activity in Swiss albino mouse assessed as reduction in immobility time at 20 mg/kg, po measured for 5 mins by tail suspension test. It is filed as functional, organism-based. Put shortly:
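Male Swiss albino mice dosed orally in 1% gum acacia; imipramine as standard. Each mouse suspended by the tail with tape to a horizontal bar 60 cm above the table. Immobility (no limb or body movement other than respiration) recorded for 5 min after 1 min acclimatization; N = 5.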

In series [4] the test system is Mus musculus. Nature of the series: Toxicity in Swiss albino mouse assessed as effect on locomotor activity at 20 mg/kg, po measured at 5 mins interval for 90 mins by open field test. It is filed as organism-based. Particulars: in vivo. Put shortly:
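Male Swiss albino mice in an activity chamber, infrared beam-break counting over 24 intervals of 5 min (120 min). Oral dosing after the 6th interval; six animals per group.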

Series [5] in a line: AUClast in Sprague-Dawley rat serum at 10 mg/kg, iv administered as single dose by LC-MS/MS analysis. Further details: dose 10 mg/kg, route intravenous, time 0 - last. It is filed as ADME, organism-based. Put shortly: (§1)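 Male Sprague Dawley rats (250 ± 25 g), fasted overnight (12-16 h), n = 3 per time point; single 10 mg/kg dose orally by feeding needle, or iv from DMSO solution. Serum, prostate and hypothalamus collected up to 48 h post oral dose; hypothalamus from three rats pooled. LC-MS/MS (MRM, phenacetin internal standard), linear 5-400 ng/mL; noncompartmental and compartmental analysis.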

A short description of series [6]: Half life in Sprague-Dawley rat serum at 10 mg/kg, iv administered as single dose by LC-MS/MS analysis. It is filed as ADME, organism-based. The procedure, abridged:
as §1

Series [7] in a line: Volume of distribution at steady state in Sprague-Dawley rat serum at 10 mg/kg, iv administered as single dose by LC-MS/MS analysis. It is filed as ADME, organism-based. The note with it: read-out: Vdss. Put shortly: as §1
Series [8] in a line: AUClast in Sprague-Dawley rat serum at 10 mg/kg, po administered as single dose by LC-MS/MS analysis. It is filed as ADME, organism-based. Set-up: dose 10 mg/kg, route oral, time 0 - last. Put shortly: as §1
Series [9] is described as follows: Clearance in Sprague-Dawley rat serum at 10 mg/kg, po administered as single dose by LC-MS/MS analysis. It is filed as ADME, organism-based. Put shortly: as §1
Series [10] can be described thus: Oral bioavailability in Sprague-Dawley rat serum at 10 mg/kg administered as single dose by LC-MS/MS analysis. It is filed as ADME, organism-based. The procedure, abridged: as §1
A short description of series [11]: Volume of distribution at steady state in Sprague-Dawley rat prostate at 10 mg/kg, po administered as single dose by LC-MS/MS analysis. The note with it: in vivo. It is filed as ADME, organism-based, Prostate gland. The procedure, abridged:
as §1

Series [12] can be described thus: Ratio of drug level in prostate to serum in Sprague-Dawley rat at 10 mg/kg, po administered as single dose by LC-MS/MS analysis. It is filed as ADME, organism-based. The procedure, abridged:
as §1

Series [13] has as its system Hypothalamus. Nature of the series: AUClast in Sprague-Dawley rat hypothalamus at 10 mg/kg, po administered as single dose by LC-MS/MS analysis. It is filed as ADME, organism-based. The note with it: in vivo. The procedure, abridged:
as §1

Series [14] can be described thus: Half life in Sprague-Dawley rat hypothalamus at 10 mg/kg, po administered as single dose by LC-MS/MS analysis. It is filed as ADME, organism-based. The procedure, abridged:
as §1

Series [15] concerns Hypothalamus. In words: Clearance in Sprague-Dawley rat hypothalamus at 10 mg/kg, po administered as single dose by LC-MS/MS analysis. Particulars: in vivo. It is filed as ADME, organism-based. The procedure, abridged:
as §1

Series [16] has as its system Hypothalamus. Nature of the series: Volume of distribution at steady state in Sprague-Dawley rat hypothalamus at 10 mg/kg, po administered as single dose by LC-MS/MS analysis. It is filed as ADME, organism-based. Particulars: in vivo. Put shortly:
as §1

A short description of series [17]: Ratio of drug level in hypothalamus to serum in Sprague-Dawley rat at 10 mg/kg, po administered as single dose by LC-MS/MS analysis. It is filed as ADME, organism-based. Put shortly: as §1

SMILES strings stand for the structures. pEC50: −log10 of the molar value. The source made the active and inactive calls. The calls are words filed in the database; no cut-off is given here.

For the compound `c1ccc(N2CCN(CCCN3CCN(c4ccccn4)CC3)CC2)nc1`, the negative logarithm of the EC50 (pEC50) in the series on LNCaP was 4.81; in the series with PC-3 it was less than 4.10. Further, the outcome (in series [1]; with Rattus norvegicus; with Mus musculus [3]) was Active. In addition, the Activity in the series on Mus musculus [2] is 69.4%; in the series with Mus musculus [4] it was “Non-Toxic”. Moreover, the AUC(0-t) in series [5] was 2500 ng·h/mL; in [8] it was 900 ng·h/mL. The half-life in series [6] is 5.2 h; in [14] it was 129 h. In [7], the Vd turned out to be 28.3 L/kg. The same compound gave a CL/F in [9] of 65 mL/min/kg. Further, the bioavailability in series [10] amounted to 35.4%. Moreover, the Vdss in [11] is 3.6 g/kg; in the series with Hypothalamus [16] it was 6.6 g/kg. The Kp in series [12] worked out at 11.8; in [17] it was 4.6. In the series on Hypothalamus [13], this compound returned an AUClast of 4.2 µg·h/g. The same compound had a CL in the series on Hypothalamus [15] of 0.8 g/h/kg.

For orientation: pEC50 means the negative decadic logarithm of the EC50, by convention in mol/L. Broadly, the AUC(0-t) is the area under the concentration-time curve up to a stated or last time point. In general, half-life refers to the time in which the quantity being followed falls by half. The term CL/F denotes clearance divided by bioavailability, as obtained after extravascular dosing. In general, bioavailability refers to the share of a dose that reaches the circulation, judged against a reference dose that is usually intravenous. The term Kp denotes the ratio of the level in a tissue or fluid to that in plasma or blood.
